Only some compounds are listed: those with a hit (about 3.5% of all), similar ones and a draw of the others.
MrgX1 ag: agonists of human MrgX1 receptor, primary screen, HEK293 cells, Fluo-4 calcium flux | Mas-related G-protein coupled receptor member X1 (Homo sapiens), Q96LB2 | Fluo-4 calcium fluorescence, agonist mode; active compounds read high | B-score at 10 µM | 0.44% of 310,000 active | AID 588627, 2011;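 active = calcium response B-score plate-corrected fluorescence ratio at least 3 library SD, with starting fluorescence B-score inside 5 SD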
Target sequence (Q96LB2 whole entry, looked up): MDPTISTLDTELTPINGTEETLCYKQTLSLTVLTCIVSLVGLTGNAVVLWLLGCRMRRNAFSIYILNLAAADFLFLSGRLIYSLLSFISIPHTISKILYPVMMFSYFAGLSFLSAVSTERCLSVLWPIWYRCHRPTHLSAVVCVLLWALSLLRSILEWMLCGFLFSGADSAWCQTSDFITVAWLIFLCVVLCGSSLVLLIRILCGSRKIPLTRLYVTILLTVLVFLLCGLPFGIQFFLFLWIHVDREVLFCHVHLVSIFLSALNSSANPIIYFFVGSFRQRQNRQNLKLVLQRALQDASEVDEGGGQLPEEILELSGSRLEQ
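Material: MrgX1-expressing HEK293 cells / Dosing: compound as first of three additions / Incubation: overnight seeding, then 1 h dark dye loading / Signal: Fluo-4 NW calcium fluorescence / Evaluation: B-scored fluorescence response ratio / Benchmarks: positive and negative control wells on each plate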
MrgX1 allo act: positive allosteric modulators of MrgX1, primary screen, HEK293 cells, Fluo-4 calcium flux | Mas-related G-protein coupled receptor member X1 (Homo sapiens), Q96LB2 | FDSS; active compounds read high | B-score at 10 µM | 0.63% of 310,000 active | AID 588675, 2011;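 active = plate-corrected calcium response at least 3 library SD above typical, normal starting fluorescence, not activating the receptor alone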;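 note: compound read alongside a low EC10 to EC30 dose of BAM8-22 agonist; peak minus trough fluorescence over baseline measured at the second addition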
MrgX1 antag: antagonists of human MrgX1 receptor, primary screen, HEK293 cells, Fluo-4 calcium flux. Mas-related G-protein coupled receptor member X1 (Homo sapiens), Q96LB2. BAM8-22 antagonism; active compounds read low. B-score at 10 µM. 1.3% of 310,000 active;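 active = calcium-response B-score plate-corrected more than 3 library SD below zero, starting fluorescence within 5 deviations, no agonist response on first addition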;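 note: peak minus trough fluorescence over baseline after final BAM8-22 challenge near maximal dose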
RGS4 act: RGS4 potentiators or activators, primary screen, cell-based, HEK293 M3R inducible RGS4, calcium flux; 0.92% of 310,000 active; B-score at 10 µM; carbachol calcium flux Fluo4; active compounds read low;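 active = B-score of the integrated calcium signal more than 4 SD below the library mean, with starting fluorescence not abnormally high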;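 note: negative B-score means reduced calcium response which marks RGS4 activation or potentiation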
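test system = HEK293 cells with stable M3R and inducible RGS4 | schedule = recording 10 s baseline at 1 Hz, 100 s post-agonist | technique = Fluo4-AM (2 µM) calcium-flux fluorescence, kinetic read | measure = Agonist-evoked peak-minus-minimum fluorescence over baseline, integrated ratio, B score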
RGS4 block: RGS4 inhibitors, primary screen, cell-based, HEK293 M3R inducible RGS4, calcium flux; AID 463165, 2010; Fluo-4 calcium flux; active compounds read high; triggered by carbachol at its EC20; 0.45% of 310,000 active; B-score at 10 µM; Regulator of G-protein signaling 4 (Homo sapiens), P49798;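 active = B-score, a plate-corrected calcium signal, over three deviations above library mean, with baseline fluorescence within five deviations of library mean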;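 note: RGS4 expression induced by doxycycline in cells with stable M3 receptor; B-score is computed from the integrated fluorescence ratio over baseline after carbachol; higher B-score means a larger calcium signal and so more RGS4 inhibition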
Target sequence (P49798 whole entry, looked up): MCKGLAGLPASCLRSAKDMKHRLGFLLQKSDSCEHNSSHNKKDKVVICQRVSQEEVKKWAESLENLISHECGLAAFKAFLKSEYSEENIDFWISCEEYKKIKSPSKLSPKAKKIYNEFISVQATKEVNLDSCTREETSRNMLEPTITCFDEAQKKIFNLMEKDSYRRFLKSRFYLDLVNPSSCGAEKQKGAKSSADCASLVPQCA
RGS4 act valid: reduced carbachol calcium response, RGS4-induced M3R cells, confirmation, RGS4 activator project, cell-based, HEK293 M3R/RGS4 inducible, calcium flux, duplicate | shares compounds with RGS4 act | carbachol calcium flux Fluo4 | inhibition, % at 10 µM | 89% of 1,100 active | AID 602282, 2012;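 active = inhibition above 3 SD of the buffer control wells, cut at about 41% in these data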;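 note: signal is the integrated peak-minus-minimum Fluo4 fluorescence over baseline ratio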
RGS4 act ctr: counter-screen for RGS4 activators: effect in non-induced cells; shares compounds with RGS4 act; HEK293 M3R non-induced RGS4, Fluo4 calcium flux; after carbachol challenge at its EC90; inhibition, % at 10 µM; 82% of 1,100 active; AID 602283;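 active = inhibition exceeding 3 SD of buffer-only control wells, cut at about 26% in these data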;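 note: percent drop in integrated peak-minus-baseline over baseline Fluo4 ratio after carbachol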
Numbers stand for hits; ! = not active in a repeat.

For CC(C)CCN(C(=O)C1=COCCO1)c1c(N)n(Cc2ccccc2)c(=O)[nH]c1=O the results were MrgX1 ag inactive, MrgX1 allo act inactive, MrgX1 antag inactive, RGS4 act inactive and RGS4 block inactive.
Screening O=C(c1cc(-c2cccc(Cl)c2)nc2ccccc12)N1CCN(c2ccccn2)CC1 returned MrgX1 ag inactive, MrgX1 allo act inactive, MrgX1 antag inactive, RGS4 act -8.4, RGS4 block inactive, RGS4 act valid 56 and RGS4 act ctr inactive.
For Cn1c(SCCN2CCCC2)nnc1C1CCN(S(=O)(=O)c2ccc(F)cc2)CC1 the results were MrgX1 ag inactive, MrgX1 allo act inactive, MrgX1 antag inactive, RGS4 act -7.76, RGS4 block inactive, RGS4 act valid 49.5 and RGS4 act ctr inactive.
COc1ccc(Br)cc1CNC(=O)C1CCN(c2nnc(N3CCCC3=O)s2)CC1 was read as MrgX1 ag inactive, MrgX1 allo act inactive, MrgX1 antag inactive, RGS4 act inactive and RGS4 block inactive.
Screening COc1ccc(-c2csc3ncnc(N4CCN(c5ccccc5)CC4)c23)cc1 returned MrgX1 ag inactive, MrgX1 allo act inactive, MrgX1 antag inactive, RGS4 act -8.3, RGS4 block inactive, RGS4 act valid 88 and RGS4 act ctr 84.
Screening COc1cc(NC(=O)c2cc3ccccc3cc2OC)ccc1NC(=O)c1cccs1 returned MrgX1 ag inactive, MrgX1 allo act inactive, MrgX1 antag inactive, RGS4 act -9.1, RGS4 block inactive, RGS4 act valid 76 and RGS4 act ctr inactive.
`CC(=O)CSc1ncnc2sc3c(c12)CCC3` gave MrgX1 ag inactive, MrgX1 allo act inactive, MrgX1 antag inactive, RGS4 act inactive and RGS4 block inactive.
CC1CCC(C(C)C)C(OC(=O)Cn2c(-c3ccc(Br)cc3)[n+](C)c3ccccc32)C1 (centres undefined) was read as MrgX1 ag inactive, MrgX1 allo act inactive, MrgX1 antag -6!, RGS4 act -11, RGS4 block inactive, RGS4 act valid 94 and RGS4 act ctr 81.
Screening O=c1cc(-c2ccccc2)c2ccc(O)c(CN3CCCCC3)c2o1 returned MrgX1 ag inactive, MrgX1 allo act inactive, MrgX1 antag inactive, RGS4 act inactive and RGS4 block inactive.
`O=C(COC(=O)/C=C/c1ccc(F)cc1)Nc1ccccc1-c1ccccc1` gave MrgX1 ag inactive, MrgX1 allo act inactive, MrgX1 antag inactive, RGS4 act inactive and RGS4 block inactive.
`CCOc1ccc2c(c1)sc(N)[n+]2Cc1cc(C)cc2cccnc12` gave MrgX1 ag inactive, MrgX1 allo act inactive, MrgX1 antag inactive, RGS4 act -11, RGS4 block inactive, RGS4 act valid 90 and RGS4 act ctr 46.
`COc1[nH]c(/N=C/c2ccccc2)c(C#N)c1C#N` gave MrgX1 ag inactive, MrgX1 allo act inactive, MrgX1 antag inactive, RGS4 act -8.37, RGS4 block inactive, RGS4 act valid inactive and RGS4 act ctr inactive.
For CN=C(Nc1cc(C)nn1CCC#N)c1ccccc1 the results were MrgX1 ag inactive, MrgX1 allo act inactive, MrgX1 antag inactive, RGS4 act inactive and RGS4 block inactive.
For CC(C)CCSc1nc(N)c(C#N)cc1C#N the results were MrgX1 ag inactive, MrgX1 allo act inactive, MrgX1 antag inactive, RGS4 act inactive and RGS4 block inactive.
Cc1ccc(S(=O)(=O)c2ncccc2[N+](=O)[O-])cc1 was read as MrgX1 ag inactive, MrgX1 allo act inactive, MrgX1 antag inactive, RGS4 act inactive and RGS4 block inactive.
`COc1cccc(C(=O)COc2ccc(NC(=O)c3ccccc3)cc2)c1` gave RGS4 act inactive and RGS4 block inactive.
`COc1ccc(OCC(=O)Nc2ccc(C(=O)Nc3ccccc3C(=O)O)cc2)cc1` gave MrgX1 ag inactive, MrgX1 allo act inactive, MrgX1 antag inactive, RGS4 act inactive and RGS4 block inactive.
Screening O=C1NC2CCc3nc4ccccc4c(=O)n3C2=Nc2ccccc21 (centres undefined) returned MrgX1 ag inactive, MrgX1 allo act inactive, MrgX1 antag inactive, RGS4 act -9.8, RGS4 block inactive, RGS4 act valid inactive and RGS4 act ctr inactive.
Screening OC(C#CCN1CCCC1)(c1ccccc1)c1cccnc1 (centres undefined) returned MrgX1 ag inactive, MrgX1 allo act inactive, MrgX1 antag inactive, RGS4 act -8.2, RGS4 block inactive, RGS4 act valid 92 and RGS4 act ctr 86.
`CCN(CC)CC#CCC(O)(c1ccccc1)c1ccccc1` gave MrgX1 ag inactive, MrgX1 allo act inactive, MrgX1 antag inactive, RGS4 act -7.7, RGS4 block inactive, RGS4 act valid 90 and RGS4 act ctr 52.
COC(=O)C(Nc1ccccc1Cl)(c1cc(C)c(O)c(C)c1)C(F)(F)F (centres undefined) was read as MrgX1 ag inactive, MrgX1 allo act inactive, MrgX1 antag inactive, RGS4 act -9.6, RGS4 block inactive, RGS4 act valid 93 and RGS4 act ctr 97.
`O=C(O)c1ccc(N2CCc3ccccc32)c([N+](=O)[O-])c1` gave MrgX1 ag inactive, MrgX1 allo act inactive, MrgX1 antag inactive, RGS4 act inactive and RGS4 block inactive.
Screening Cc1csc(NC(=O)c2cc(-c3ccccc3)nc3ccccc23)n1 returned MrgX1 ag inactive, MrgX1 allo act inactive, MrgX1 antag inactive, RGS4 act -7.8, RGS4 block inactive, RGS4 act valid 86 and RGS4 act ctr 43.
Cc1ccc2nc3sc(C(=O)Nc4ccc(N5CCOCC5)cc4)c(N)c3cc2c1 was read as RGS4 act inactive and RGS4 block inactive.
For Cc1cccn2c(CN3CCCC(c4ccccc4)C3)c(C(=O)N3CCOCC3)nc12 (centres undefined) the results were MrgX1 ag inactive, MrgX1 allo act inactive, MrgX1 antag inactive, RGS4 act inactive and RGS4 block inactive.
For COc1ccc(-c2csc3ncnc(N4CCN(c5ccccc5O)CC4)c23)cc1 the results were MrgX1 ag inactive, MrgX1 allo act inactive, MrgX1 antag inactive, RGS4 act -9.3, RGS4 block inactive, RGS4 act valid inactive and RGS4 act ctr inactive.

High-throughput results from PubChem.
